Assay results taken from ChEMBL document CHEMBL5390255, “Expanding the squaramide library as mycobacterial ATP synthase inhibitors: Innovative synthetic pathway and biological evaluation” (Bioorg Med Chem, 2023).
≈ marks a conversion by molar mass, not a printed value. Calls of active or inactive are those of the source. The calls are words filed in the database; no cut-off is given here.

Experiments:
[1] = Cytotoxicity against mouse RAW264.7 cells assessed as reduction of cell viability incubated for 72 hrs by Cell Titer-Glo assay; type: toxicity, cell-based
[2] = Octanol/water partition coefficient log P of the compound; type: physicochemical
Procedure, shortened: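 Calculated by Chemaxon as log n-octanol/water partition coefficient, not measured.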

[3] = test system: Mycobacterium tuberculosis; test: Antibacterial activity against Mycobacterium tuberculosis H37Ra assessed as bacterial growth inhibition incubated for 7 days by broth microdilution method; type: functional; settings: time 7 day
Procedure, shortened: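 H37Ra-Lux luminescent broth microdilution. Cultures in 7H9/OADC/tyloxapol/glycerol at 1x10⁴ RLU/well. 2-fold nine-point dilution from final 100 µM, DMSO ≤0.5%, in triplicate, with bedaquiline reference. Incubated 7 days at 37 °C; luminescence read after n-decanal injection. MIC90 from variable-slope four-parameter nonlinear regression.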

[4] = test system: Mycobacterium tuberculosis; test: Antibacterial activity against Mycobacterium tuberculosis H37Rv assessed as bacterial growth inhibition by resazurin staining based broth micro-dilution assay; type: functional
[5] = test system: Mycobacterium tuberculosis; test: Anti-mycobacterial activity against Mycobacterium tuberculosis H37Ra infected in mouse RAW264.7 cells at 0.5 to 2 times MIC measured after 72 hrs by time-kill kinetic assay; type: functional, organism-based
Procedure, shortened: (§1)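 RAW 264.7 macrophages infected with H37Ra-Lux at MOI 10 for 4 h in DMEM with 5% iFBS. Extracellular bacteria were removed with 200 µg/ml amikacin for 1 h, and cells reseeded at 5x10⁴/well. […] Cells were PBS-washed, lysed in 0.1% Triton X-100, and luminescence read with n-decanal at 24, 48 and 72 h.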

ATP synthase = test: Inhibition of Mycobacterium tuberculosis H37Rv ATP synthase by luminometer analysis; type: protein-complex assay
[6] = test system: Mycobacterium tuberculosis; test: Synergistic antibacterial activity against Mycobacterium tuberculosis H37Ra assessed as fractional inhibitory concentration index at 2 times MIC measured after 7 days in presence of clofazimine by checkerboard microdilution assay; type: functional; settings: time 7 day
Procedure, shortened: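 Checkerboard with H37Ra-Lux, in triplicate. Squaramide 2-fold dilutions from 2x MIC across columns; clofazimine 2-fold dilutions from 2x MIC down rows. Luminescence read at 7 days. FICI calculated as A/MIC A + B/MIC B.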

[7] = test system: Mycobacterium tuberculosis; test: Bactericidal activity against Mycobacterium tuberculosis H37Ra assessed as bacterial growth inhibition incubated for 3 to 4 weeks by broth microdilution method; type: functional; settings: time 3-4 weeks
Procedure, shortened: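 MBC: same H37Ra-Lux microdilution setup as the MIC assay. At 14 days, 2 µL per condition spotted on 7H11 agar in triplicate, and wells at and one step above MIC fully plated. Colonies counted after 3–4 weeks at 37 °C. MBC is the lowest concentration giving >99% kill.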

[8] = Selectivity index, ratio of MIC for antibacterial activity against Mycobacterium tuberculosis H37Rv to the IC50 for inhibition of Mycobacterium tuberculosis H37Rv ATP synthase; type: toxicity
[9] = test system: Mycobacterium tuberculosis; test: Anti-mycobacterial activity against Mycobacterium tuberculosis H37Ra infected in mouse RAW264.7 cells at 0.5 to 2 times MIC measured after 24 hrs by time-kill kinetic assay; type: functional, organism-based; procedure, shortened: as §1
[10] = Stability of compound; type: physicochemical
[11] = test system: Mycobacterium tuberculosis; test: Anti-mycobacterial activity against Mycobacterium tuberculosis H37Ra infected in mouse RAW264.7 cells at 0.5 times MIC measured after 24 hrs by time-kill kinetic assay; type: functional, organism-based; procedure, shortened: as §1
[12] = test system: Mycobacterium tuberculosis; test: Anti-mycobacterial activity against Mycobacterium tuberculosis H37Ra.mScarlet+ infected in mouse RAW264.7 cells assessed as reduction in bacterial load at 4 uM incubated for 72 hrs by 488-I Phalloidin/DAPI staining based microscopic analysis relative to control; type: functional; set-up: scale not given: the % may be the effect or the level left
Procedure, shortened: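 RAW 264.7 cells infected with H37Ra.mScarlet⁺, seeded on coverslips at 5x10⁵ cells/ml, and treated with compound at 0.5% final DMSO; infected cells with 0.5% DMSO as control. At 72 h cells were PBS-washed and fixed in 4% paraformaldehyde. Actin stained with phalloidin 488 (1:1000, 15 min) and nuclei with 1 µg/ml DAPI (5 min). Imaged by fluorescence microscopy at 63x.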

[13] = test system: Mycobacterium tuberculosis; test: Antibacterial activity against wild type Mycobacterium tuberculosis H37Ra incubated for 7 days by resazurin staining based microtiter assay; type: functional; settings: 168 h, time 7 day
Procedure, shortened: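 Resazurin microtiter assay on H37Ra atpB K179N mutants and wild type, using exponential cultures diluted to OD 0.02. 3-fold serial dilution from 10 µM (0.002–10 µM), in triplicate. After 7 days, 0.02% resazurin added for 24 h, then fluorescence read (ex 530/em 590 nm). MIC taken from four-parameter variable-slope nonlinear regression.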

[14] = Mycobacterium tuberculosis, H37Ra, 168 h, read-out: MIC
[15] = Mycobacterium tuberculosis, H37Ra, read-out: MBC

| Structure (SMILES) | CC50 at 72 h [1] [µM] | logP [2] | MIC [3, 14] [µM] | other results |
| --- | --- | --- | --- | --- |
| CCCNc1c(NCc2ccccn2)c(=O)c1=O | > 64 | 0.82 | > 64 | – |
| O=c1c(NCc2ccccn2)c(N2CCNCC2)c1=O | > 64 | -0.21 | > 64 | – |
| O=c1c(NCc2ccccn2)c(Nc2nc3ccccc3o2)c1=O | > 64 | 1.61 | > 64 | – |
| O=c1c(NCc2ccccc2)c(NCc2ccccn2)c1=O | > 64 | 1.67 | > 64 | – |
| O=c1c(NCc2ccccn2)c(-c2ccc(N3CCOCC3)cc2)c1=O | > 64 | – | – | MIC [4]: 0.5 µM (≈ 0.175 µg/mL); Activity [5]: inactive; IC50 (ATP synthase): 0.03 µM; fractional inhibitory concentration index (FICI) [6]: 0.37; MBC [7]: 0.4 µM (≈ 0.14 µg/mL); Selectivity Index [8]: > 1000; MIC [3]: 0.77 µM (≈ 0.269 µg/mL) |
| CCCCCCNc1c(NCc2ccccn2)c(=O)c1=O | > 64 | 2.16 | > 64 | – |
| O=c1c(NCc2ccccn2)c(N2CCC(c3ccccc3)CC2)c1=O | 7.47 | 2.6 | > 64 | – |
| O=c1c(NCc2ccccn2)c(Nc2nc3cc(Cl)ccc3o2)c1=O | > 64 | 2.22 | > 64 | – |
| COc1ccc(-c2c(NCc3ccccn3)c(=O)c2=O)cc1 | > 64 | 2.18 | 6.59 (≈ 1.94 µg/mL) | Activity [5]: inactive; fractional inhibitory concentration index (FICI) [6]: 0.63; MBC [7, 15]: 8 µM (≈ 2.35 µg/mL); Activity [9]: inactive |
| O=c1c(NCc2ccccn2)c(Nc2cc(C3CC3)n[nH]2)c1=O | > 64 | 0.89 | > 64 | – |
| O=c1c(NCc2ccccn2)c(N2CCN(c3ccccc3)CC2)c1=O | 26.2 | 2.06 | > 64 | – |
| C#CCNc1c(NCc2ccccn2)c(=O)c1=O | > 64 | 0.17 | > 64 | – |
| COc1ccc(/C=C2/S/C(=N/N=C/c3ccccc3O)NC2=O)cc1 | – | – | – | MIC90 ([4]; Mycobacterium tuberculosis, H37Rv): 0.5 µg/mL (≈ 1.41 µM) |
| O=c1c(NCc2ccccn2)c(-c2ccc(N3CCSCC3)cc2)c1=O | > 64 | 2.8 | 0.9 (≈ 0.329 µg/mL) | Activity [5]: inactive; Stability [10]: Unstable; fractional inhibitory concentration index (FICI) [6]: 0.48; MBC [7, 15]: 1.2 µM (≈ 0.439 µg/mL) |
| O=c1c(NCc2ccccn2)c(N2CCOCC2)c1=O | > 64 | 0.11 | > 64 | – |
| O=c1c(NCc2ccccn2)c(NC2CCCCC2)c1=O | > 64 | 1.74 | > 64 | – |

| Structure (SMILES) | CC50 at 72 h [1] [µM] | logP [2] | MIC [3, 14] [µM] | other results |
| --- | --- | --- | --- | --- |
| O=c1c(NCc2ccccn2)c(Nc2nc3ccc(Cl)cc3o2)c1=O | > 64 | 2.22 | > 64 | – |
| O=c1c(NCc2ccccn2)c(-c2ccc(C3CCNCC3)cc2)c1=O | > 64 | 2.44 | > 64 | – |
| O=c1c(NCc2ccccn2)c(Nc2ccccc2)c1=O | > 64 | 1.58 | 15.1 (≈ 4.23 µg/mL) | – |
| Cc1ccc2oc(Nc3c(NCc4ccccn4)c(=O)c3=O)nc2c1 | > 64 | 2.13 | > 64 | – |
| O=c1c(NCc2ccccn2)c(-c2ccc(F)cc2)c1=O | > 64 | 2.48 | 14.9 (≈ 4.21 µg/mL) | MBC [7, 15]: > 100 µM |
| O=c1c(NCCCBr)c(NCc2ccccn2)c1=O | > 64 | 0.85 | > 64 | – |
| O=c1c(NCc2ccccn2)c(Nc2nc3ccc([N+](=O)[O-])cc3o2)c1=O | > 64 | 1.55 | > 64 | – |
| O=c1c(NCc2ccccn2)c(NC2CCCCCCC2)c1=O | > 64 | 2.63 | > 64 | – |
| O=c1c(NCc2ccccn2)c(-c2ccc(N3CCNCC3)cc2)c1=O | > 64 | 1.91 | 19.9 (≈ 6.93 µg/mL) | MBC [7, 15]: 64 µM (≈ 22.3 µg/mL) |
| O=c1c(NCc2ccccn2)c(-c2ccc(N3CCCCC3)cc2)c1=O | > 64 | 3.29 | 2.56 (≈ 0.889 µg/mL) | Activity [11]: Active; Activity [5]: inactive; fractional inhibitory concentration index (FICI) [6]: 0.29; MBC [7, 15]: 1.2 µM (≈ 0.417 µg/mL); Activity [12]: 80% |
| Cc1ccc2nc(Nc3c(NCc4ccccn4)c(=O)c3=O)oc2c1 | > 64 | 2.13 | > 64 | – |
| COc1nc2ccc(Br)cc2cc1[C@@H](c1ccccc1)[C@@](O)(CCN(C)C)c1cccc2ccccc12 [BEDAQUILINE] | – | – | 0.05 (≈ 0.0278 µg/mL) | MBC [7, 15]: 0.03 µM (≈ 0.0167 µg/mL); MIC [13]: 0.1 µM (≈ 0.0556 µg/mL) |
| O=c1c(NCc2ccccn2)c(N2CCCCC2)c1=O | > 64 | 1.18 | > 64 | – |
| O=c1c(NCc2ccccn2)c(-c2ccc(C3CCCCC3)cc2)c1=O | > 64 | 4.45 | > 64 | – |
| CC/C(=C(\c1ccccc1)c1ccc(OCCN(C)C)cc1)c1ccccc1 [TAMOXIFEN] | 5.03 | – | – | – |
| O=c1c(NCc2ccccn2)c(Nc2nc3cc([N+](=O)[O-])ccc3o2)c1=O | > 64 | 1.55 | > 64 | – |
